# Most compounds without a hit are left out; they make up all but 3.7% or so of the library.
# B2AR ag – human beta-2 adrenergic receptor agonism by FAP. Am2.2-beta2AR cells, FAP receptor internalization, flow cytometry. P07550. hit rate 0.43% among 340,000. response, % (concentration not given with the values);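 active means response above a set limit, near 3 SD of response in nonfluorescent compounds, cut at about 42% in these data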
# CHOP UPR activ – apoptotic UPR (CHOP) activation. hit rate 0.34% among 330,000. CHO-CHOP luciferase reporter, luminescence; percent of tunicamycin response over DMSO baseline. activation, % at 10 µM;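 active means at 10 µM dose, activation of 40% or more, normalized to positive control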
#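 System: CHO-CHOP luciferase reporter cell line | Buffer or medium: F12 medium containing 10% fetal bovine serum | Doses: One dose, 10 µM in 0.5% DMSO | Times: 6 h compound exposure at 37 °C after overnight seeding | Signal: Luciferase luminescence | Read-out: % activation vs tunicamycin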
# Mdm2 ligase inh – Mdm2 E3 ligase (human) inhibition; Q00987; AID 1230; cell-based MDM2 ubiquitination luciferase reporter, 2 h; 0 = plate control, 100 = twice control, blank-subtracted; hit rate 0.11% among 210,000; signal enhancement, % at 5 µM;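 active means signal enhancement of 30% or more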;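 further: luminescence tracks abundance of the self-degrading MDM2-luciferase fusion protein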
# Target sequence (Q00987 whole entry, looked up, the tested form may be a part): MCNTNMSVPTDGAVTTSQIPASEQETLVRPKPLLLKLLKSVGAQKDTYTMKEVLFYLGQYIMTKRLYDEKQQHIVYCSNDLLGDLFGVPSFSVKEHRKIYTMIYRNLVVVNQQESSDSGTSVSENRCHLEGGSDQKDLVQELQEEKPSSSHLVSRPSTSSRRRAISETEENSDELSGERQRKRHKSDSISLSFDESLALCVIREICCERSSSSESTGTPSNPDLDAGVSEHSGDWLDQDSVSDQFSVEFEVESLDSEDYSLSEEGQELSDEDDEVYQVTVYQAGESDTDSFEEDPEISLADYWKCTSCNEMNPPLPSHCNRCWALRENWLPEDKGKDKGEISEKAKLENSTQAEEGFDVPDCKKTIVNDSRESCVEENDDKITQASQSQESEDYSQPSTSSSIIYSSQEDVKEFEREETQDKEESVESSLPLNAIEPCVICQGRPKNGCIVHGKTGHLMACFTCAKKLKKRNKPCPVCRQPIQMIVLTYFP
#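 Timing – 2 h compound exposure at 37 °C · Assay system – mammalian cells stably expressing self-ubiquitinating, self-degrading MDM2 E3–luciferase fusion · Amount – 2000 cells seeded into each well · Measure – % luminescence enhancement versus blank-corrected plate control mean · Measured by – SteadyLite luminescence, 15 min reagent step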
# Dynein transport – dynein cargo transport inhibition; AID 1381; 3617.4 mouse cells, GR-EGFP nuclear translocation imaging; test concentration mostly 20 µM; stimulated with dexamethasone, 1 µM; stronger effect = lower value; hit rate 0.47% among 220,000; z-score, hits read low;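 active means plate z-score of nuclear minus cytoplasmic receptor signal below a set negative limit, without overly bright fluorescence or cell loss, cut at about -3.5 in these data, passing the limit was not always enough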;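 further: z-score of nuclear minus cytoplasmic ring GR-EGFP intensity difference per well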
#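 Buffer or medium – tet-free medium with charcoal-stripped serum · Signal – automated 10x imaging of fixed Hoechst-stained cells · Also added – dexamethasone agonist, 1.0 µM final, for 30 min · Incubation – induction 48 h, compound 1 h, agonist 30 min · Read-out – GR-EGFP nuclear translocation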
# Mdm2-MdmX inh – inhibitors of human Mdm2/MdmX interaction; O15151+Q00987; SaOS-2 split-luciferase Mdm2/MdmX complementation, luminescence; inhibition, % at 8 µM; hit rate 3% among 330,000;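 active means inhibition of at least 50% at 8 µM in the primary screen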
# XBP1 UPR activ – adaptive UPR (XBP1) activation. CHO-XBP1 luciferase reporter, IRE1-XBP1 UPR activation, luminescence; percent of tunicamycin response, DMSO as zero. activation, % at 20 µM. hit rate 0.33% among 330,000. AID 463104;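 active means versus positive control, 20 µM dose yields 30% or more activation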
#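 Material: IRE1-XBP1 luciferase reporter CHO line / Quantity: one thousand reporter cells per well / Buffer or medium: F12 with 10% serum / Compound: 20 µM single concentration, DMSO 1% / Times: 6 h treatment, 37 °C / Detection: Steady-Glo luciferase glow luminescence, 10 min after reagent addition / Benchmarks: tunicamycin high, DMSO low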
# Mdm2-MdmX conf – human Mdm2/MdmX binding inhibition, confirmed | AID 489028 | inhibition, % at 8 µM | hit rate 55% among 10,000 | shares compounds with Mdm2-MdmX inh | luminescent assay; in the data active means inhibition above about 40%
# FLuc counter – full-length luciferase inhibition in Mdm2/MdmX counter-screen. inhibition, % at 8 µM. shares compounds with Mdm2-MdmX inh. SaOS-2 full-length luciferase counterscreen, luminescence. AID 504607. hit rate 77% among 6,200;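 active means mean inhibition at 8 µM reaching about 37%, which flags the compound as non-specific, limit read from the data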;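 further: p53-null SaOS-2 cells with luciferase driven by a doxycycline-inducible promoter; compound on cells about two nights before reading with doxycycline added after day one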
# Numbers stand for hits; – = inactive; · = not tested or not shown.
SMILES,B2AR ag,CHOP UPR activ,Mdm2 ligase inh,Dynein transport,Mdm2-MdmX inh,XBP1 UPR activ,Mdm2-MdmX conf,FLuc counter
O=C(O)c1nn(CCOc2c(Cl)cccc2Cl)c(=O)c2ccccc12,–,–,·,·,68.7,–,54.1,44.4
CC(C)C(NS(=O)(=O)c1cccs1)C(=O)N1CCC(C(N)=O)CC1 (stereo unspecified),–,–,·,·,–,–,·,·
CCNC(=O)CC1C(=O)N(c2ccc(C)cc2)C(=O)N1CCc1sccc1C (stereo unspecified),–,–,–,–,–,–,·,·
Cn1c(C(=O)N2CCC(C(=O)NCc3ccccc3)CC2)cc2sccc21,–,–,·,·,–,–,·,·
CN(C)CCCN(C(=O)CCSc1ccccc1)c1nc2cc3c(cc2s1)OCO3,–,–,–,–,53,–,–,·
CCOC(=O)c1c(-c2ccccc2)oc2ccc(O)c(CN(C)C)c12,–,–,–,–,54.6,–,–,·
CC(NC(=O)COC(=O)c1ccc[nH]c1=O)c1ccccc1 (stereo unspecified),–,–,·,·,–,–,·,·
CCOC(=O)c1c(C)[nH]c(C)c1S(=O)(=O)NCCCN1CCOCC1,–,–,·,·,–,–,·,·
CC(C)N1CC(COc2ccc(Cl)cc2Cl)OC1=O (stereo unspecified),–,–,·,·,–,–,·,·
COC(=O)C1=C(C)N(Cc2ccco2)C(=O)/C1=C\c1ccc(N(C)C)cc1,–,–,–,–,–,–,·,·
O=c1[nH]c(/C=C/c2ccc(OC(F)F)cc2)nc2c1cnn2-c1ccccc1,–,–,–,–,66.4,–,–,·
CC(=O)c1c(C)[nH]c(C(=O)NC2CCSc3ccccc32)c1C (stereo unspecified),–,–,·,·,55.7,–,–,·
COc1ccc(N/C=C/C(=O)c2cc(OC)c(OC)c(OC)c2)cc1,–,–,·,·,68.4,–,60.0,57.1
Cc1ccc(CNC(=O)C2CCCN(c3cnccn3)C2)cc1 (stereo unspecified),–,–,·,·,–,–,·,·
Oc1ccccc1N=Nc1nc(-c2ccccc2)c(-c2ccccc2)[nH]1,–,–,–,–,87,–,86,50
CCn1c(=O)c(C(=O)CN2CCN(S(=O)(=O)c3ccc(C)cc3C)CC2)c(N)n(Cc2ccccc2)c1=O,–,–,–,–,53,–,43,75
COc1ccc(-c2cc(-c3ccc(F)cc3)nc(N3CCN(C)CC3)n2)cc1,–,–,–,–,78.7,–,–,·
CCCC(=O)NC(c1ccc(Cl)cc1)c1ccc2cccnc2c1O (stereo unspecified),–,–,·,·,78.1,–,83.5,57.0
O=C(c1ccc(Cl)cc1)N1CCN(S(=O)(=O)/C=C/c2ccccc2)CC1,–,–,·,·,–,–,·,·
COc1ccccc1CNc1ncnc2cc(Cl)ccc12,–,·,–,–,·,·,·,·
Cc1ccc(Cl)cc1N1CCN(C(=O)Cc2csc(Nc3nc(=S)[nH]c4ccccc34)n2)CC1,–,–,–,–,55.3,–,–,·
CCOC(=O)C(C)Oc1cccc2c(=O)n(CC(=O)NCc3ccccc3)ccc12 (stereo unspecified),–,–,–,–,66,–,50,67
Cc1cc(C)cc(NC(=O)Cn2nnc(C(=O)NCc3ccc4c(c3)OCO4)c2N)c1,–,–,·,·,55,–,–,55
COc1cc(C(=O)Nc2cc3c(cc2N2CCCCC2)n(C)c(=O)n3C)cc(OC)c1OC,–,–,·,·,78,–,44,72
COC(=O)c1ccccc1NC(=O)CNCCc1ccc(OC)c(OC)c1,–,–,·,·,–,–,·,·

# Screening data: PubChem, several laboratories
